The results in this text go back to ChEMBL document CHEMBL3407481, “Pyridine C-region analogs of 2-(3-fluoro-4-methylsulfonylaminophenyl)propanamides as potent TRPV1 antagonists” (Eur J Med Chem, 2015).

Each structure is given as a SMILES string. pIC50, pKi: −log10 of the molar value.

In assay [1] the target is T1, Transient receptor potential cation channel subfamily V member 1 (Homo sapiens, UniProt Q8NER1). The assay is described as follows: Antagonist activity at human TRPV1 expressed in CHO cells assessed as inhibition of capsaicin-induced activity by FLIPR assay. In kind it is cell-based. The following applies: for pKi: read-out: Ki.
For assay [2], the target named is T1, Transient receptor potential cation channel subfamily V member 1. Briefly: Antagonist activity at human TRPV1 expressed in CHO cells assessed as inhibition of N-arachidonoyl dopamine-induced activity by FLIPR assay. In kind it is cell-based.
The target is the same in assay [3]. The assay is described as follows: Antagonist activity at human TRPV1 expressed in CHO cells assessed as inhibition of pH-induced activity by FLIPR assay. In kind it is cell-based.
The test system of assay [4] is Mus musculus. The assay is described as follows: Analgesic activity in mouse assessed as inhibition of formalin-induced response at 0.3 mg/kg, po. The class given is functional. In outline:
(§1)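 Formalin test in mice after oral dosing. Values are tabulated as MPE and described as % inhibition of the nociceptive response.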

The test system of assay [5] is Mus musculus. The assay is described as follows: Inhibition in capsaicin-induced hypothermia in mouse at 0.3 mg/kg, po 15 min before capsaicin challenge measured 30 mins post capsaicin treatment. The class given is functional.
Assay [6] has as its system Mus musculus. The assay is described as follows: Analgesic activity in mouse assessed as inhibition of formalin-induced response at 0.1 mg/kg, po. In kind it is functional. The gist of the method: as §1
The target in assay [7] is T1, Transient receptor potential cation channel subfamily V member 1. Briefly: Antagonist activity at human TRPV1 expressed in CHO cells assessed as inhibition of heat at 45 degC-induced activity by FLIPR assay. In kind it is cell-based.
The subject of assay [8] is Mus musculus. Briefly: Inhibition in capsaicin-induced hypothermia in mouse at 10 mg/kg, po 15 min before capsaicin challenge measured 30 mins post capsaicin treatment. In kind it is functional.
In assay [9] the test system is Mus musculus. The assay is described as follows: Analgesic activity in mouse assessed as inhibition of formalin-induced response at 1 mg/kg, po. The class given is functional. The gist of the method:
as §1

Assay [10] concerns Mus musculus. Briefly: Inhibition in capsaicin-induced hypothermia in mouse at 1 mg/kg, po 15 min before capsaicin challenge measured 30 mins post capsaicin treatment. The class given is functional.
The subject of assay [11] is Mus musculus. Briefly: Inhibition in capsaicin-induced hypothermia in mouse at 0.1 mg/kg, po 15 min before capsaicin challenge measured 30 mins post capsaicin treatment. The class given is functional.
In assay [12] the test system is Mus musculus. Briefly: Inhibition in capsaicin-induced hypothermia in mouse compound dosed orally before capsaicin challenge measured 30 mins post capsaicin treatment. The class given is functional, organism-based.

T1 sequence (Q8NER1 whole entry): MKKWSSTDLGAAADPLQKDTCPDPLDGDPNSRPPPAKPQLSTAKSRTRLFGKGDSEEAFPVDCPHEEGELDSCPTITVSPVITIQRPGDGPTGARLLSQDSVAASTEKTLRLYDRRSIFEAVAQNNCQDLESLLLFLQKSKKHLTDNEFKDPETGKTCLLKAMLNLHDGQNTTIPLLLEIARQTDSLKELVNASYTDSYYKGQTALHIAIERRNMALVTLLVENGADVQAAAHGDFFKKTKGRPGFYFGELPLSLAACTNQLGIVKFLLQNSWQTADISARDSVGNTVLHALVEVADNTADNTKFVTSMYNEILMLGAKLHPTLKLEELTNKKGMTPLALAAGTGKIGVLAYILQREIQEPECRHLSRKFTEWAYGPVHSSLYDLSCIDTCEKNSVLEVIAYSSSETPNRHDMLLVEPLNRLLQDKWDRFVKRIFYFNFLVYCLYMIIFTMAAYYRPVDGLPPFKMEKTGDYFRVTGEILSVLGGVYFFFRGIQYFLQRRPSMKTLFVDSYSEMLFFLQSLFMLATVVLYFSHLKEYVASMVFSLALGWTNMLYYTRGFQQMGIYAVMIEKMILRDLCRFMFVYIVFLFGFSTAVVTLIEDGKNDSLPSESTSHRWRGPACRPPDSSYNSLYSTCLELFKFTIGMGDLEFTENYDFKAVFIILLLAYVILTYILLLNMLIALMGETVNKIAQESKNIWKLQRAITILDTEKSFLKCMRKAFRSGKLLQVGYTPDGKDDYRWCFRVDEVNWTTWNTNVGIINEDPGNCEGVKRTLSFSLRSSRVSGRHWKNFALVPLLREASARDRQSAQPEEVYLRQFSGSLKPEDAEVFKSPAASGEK

As to `CC(C(=O)NCc1ncc(C(F)(F)F)cc1N1CCCCC1)c1ccc(NS(C)(=O)=O)c(F)c1` (stereo not drawn), the pKi in assay [1] was 7.54.

As to `CC(C(=O)NCc1ncc(C(F)(F)F)cc1N1CCCC1)c1ccc(NS(C)(=O)=O)c(F)c1` (stereo not drawn), the Ki result in assay [1] (cho) is recorded as “Not Active”.

As to `CC(C(=O)NCc1ccc(C(F)(F)Cl)nc1N1CCCCC1)c1ccc(NS(C)(=O)=O)c(F)c1` (stereo not drawn), in assay [1], the pKi was 8.89.

Turning to `CC1CCN(c2nc(C(F)(F)F)ccc2CNC(=O)C(C)c2ccc(NS(C)(=O)=O)c(F)c2)CC1` (stereo not drawn), the pKi in assay [2] is 10.70. The pIC50 in assay [3] is 7.80.

For `CCCCOc1nc(C(F)(F)Cl)ccc1CNC(=O)C(C)c1ccc(NS(C)(=O)=O)c(F)c1` (stereo not drawn), the MPE in the assay on Mus musculus [4] is listed as 73%; with Mus musculus [6], 56%. Further, in the assay on Mus musculus [5], the inhibition in vivo at 0.3 mg/kg stood at 43%. Moreover, the pKi was 10.70 in assay [2] and 9.52 in assay [1]. Moreover, the pIC50 was 8.15 in assay [7] and 8.08 in assay [3].

On to `CC(C(=O)NCc1ccc(C2CC2)nc1N1CCCCC1)c1ccc(NS(C)(=O)=O)c(F)c1` (stereo not drawn), for which the negative-log Ki (pKi) in assay [1] was 8.96.

In the case of `CCCCCCOc1nc(C(F)(F)F)cc(C)c1CNC(=O)C(C)c1ccc(NS(C)(=O)=O)c(F)c1` (stereo not drawn), the pKi in [1] is 7.00.

With `CC1CCN(c2nc(-c3ccc(F)cc3)ccc2CNC(=O)C(C)c2ccc(NS(C)(=O)=O)c(F)c2)CC1` (stereo not drawn), the pKi in [1] is 7.23.

In the case of `CC(C(=O)NCc1ccc(C(F)(F)Cl)nc1OC1CCCC1)c1ccc(NS(C)(=O)=O)c(F)c1` (stereo not drawn), the inhibition in vivo at 10 mg/kg in the assay on Mus musculus [8] is 92%. In addition, the values for the MPE with Mus musculus [4] and in the assay on Mus musculus [9] were 29% and 15%, respectively. Further, 0.3 mg/kg produced 41% inhibition in vivo in the assay with Mus musculus [5]. For the same compound, the pKi in assay [2] was 10.40. In addition, at 1 mg/kg the inhibition in vivo in the assay on Mus musculus [10] was 60%. Besides, at 0.1 mg/kg the inhibition in vivo with Mus musculus [11] was 23%. Moreover, the inhibition result in the assay on Mus musculus [12] was “Dose-dependent effect”. The pIC50 in [7] was 7.71.

For `CC(C(=O)NCc1ccc(C(F)(F)Cl)nc1SC1CCCCC1)c1ccc(NS(C)(=O)=O)c(F)c1` (stereo not drawn), the pKi in assay [1] is 8.52.

For the compound `CC(C(=O)NCc1ccc(C(F)(F)Cl)nc1N1CCCCCC1)c1ccc(NS(C)(=O)=O)c(F)c1` (stereo not drawn), the pKi in assay [1] was 9.30.

For `CC1CCN(c2nc(C3CC3)ccc2CNC(=O)C(C)c2ccc(NS(C)(=O)=O)c(F)c2)CC1` (stereo not drawn), the pKi in assay [1] was 9.05.

Regarding `CC1CC(C)CN(c2nc(C(F)(F)Cl)ccc2CNC(=O)C(C)c2ccc(NS(C)(=O)=O)c(F)c2)C1` (mixture of isomers), the pKi in assay [1] is 9.00.

The term pKi denotes the Ki on a negative log10 scale, so that one unit is a factor of ten. The pIC50 is the IC50 on a negative log10 scale, so that one unit is a factor of ten. What is called inhibition in vivo is the share of the control response that was lost under treatment. Read a high inhibition in vivo as a response far below the control.
